Experimental data taken from ChEMBL document CHEMBL1127688, “Guaiacoxypropanolamine derivatives of capsaicin: a new family of beta-adrenoceptor blockers with intrinsic cardiotonic properties” (J Med Chem, 1994).

Assays:
[1] = tested on: Rattus norvegicus; test: Minimum dose of iv injection that shows vagus reflex and a heart rate decrease of 50 beats/min in non-vagotomized rats; format: functional
Summary of the method: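 Non-vagotomized rats given increasing iv doses. The value is the lowest dose (mg/kg) that elicits a vagus reflex with a heart-rate fall of 50 beats/min. Compounds were scored ineffective if no such response occurred below 3 mg/kg. n = 8.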

[2] = tested on: Rattus norvegicus; test: Change in blood pressure was tested by inducing ia injection at a dose 0.1 mg/kg in rat; format: functional; details: route intra-arterial
[3] = species: Cavia porcellus; test: Positive inotropic effect was evaluated on atrial muscles of the guinea pig; format: functional, Muscle tissue; details: for Kb: Cavia porcellus, Muscle tissue, read-out: pA2 (converted)
[4] = tested on: Rattus norvegicus; test: Heart rate of the urethane-anesthetized normotensive Wistar rat was tested 30 min after inducing the compound on dose of 1.0 mg/kg; format: functional
Summary of the method: (§1)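 Urethane-anesthetized normotensive Wistar rats given a single iv injection at 1.0 mg/kg. Blood pressure (mmHg) and heart rate (beats/min) recorded, and the change reported at 5, 10, 15, 30 and 60 min after dosing. Saline-injected controls. Mean ± SE, n = 8. Significance versus saline by analysis of variance.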

[5] = tested on: Rattus norvegicus; test: Heart rate of the urethane-anesthetized normotensive Wistar rat was tested 60 min after inducing the compound on dose of 1.0 mg/kg; format: functional; summary of the method: as §1
[6] = tested on: Rattus norvegicus; test: Blood pressure of the urethane-anesthetized normotensive Wistar rat was tested 5 min after inducing the compound on dose of 1.0 mg/kg; format: functional; summary of the method: as §1
[7] = tested on: Rattus norvegicus; test: Blood pressure of the urethane-anesthetized normotensive Wistar rat was tested 30 min after inducing the compound on dose of 1.0 mg/kg; format: functional; summary of the method: as §1
[8] = tested on: Rattus norvegicus; test: Heart rate of the urethane-anesthetized normotensive Wistar rat was tested 10 min after inducing the compound on dose of 1.0 mg/kg; format: functional; summary of the method: as §1
[9] = tested on: Rattus norvegicus; test: Blood pressure of the urethane-anesthetized normotensive Wistar rat was tested 60 min after inducing the compound on dose of 1.0 mg/kg; format: functional; summary of the method: as §1
[10] = tested on: Rattus norvegicus; test: Heart rate of the urethane-anesthetized normotensive Wistar rat was tested 5 min after inducing the compound on dose of 1.0 mg/kg; format: functional; summary of the method: as §1
[11] = species: Cavia porcellus; test: Positive chronotropic effect was evaluated on atrial muscles of the guinea pig; format: functional, Muscle tissue; details: for Kb: Cavia porcellus, Muscle tissue, read-out: pA2 (converted)
[12] = tested on: Rattus norvegicus; test: Blood pressure of the urethane-anesthetized normotensive Wistar rat was tested 15 min after inducing the compound on dose of 1.0 mg/kg; format: functional; summary of the method: as §1
[13] = tested on: Rattus norvegicus; test: Heart rate of the urethane-anesthetized normotensive Wistar rat was tested 15 min after inducing the compound on dose of 1.0 mg/kg; format: functional; summary of the method: as §1
[14] = tested on: Rattus norvegicus; test: Blood pressure of the urethane-anesthetized normotensive Wistar rat was tested 10 min after inducing the compound on dose of 1.0 mg/kg; format: functional; summary of the method: as §1
[15] = tested on: Rattus norvegicus; test: Change in blood pressure was tested by inducing ia injection at a dose 0.01 mg/kg in rat; format: functional; details: route intra-arterial
Summary of the method: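 Urethane-anaesthetised normotensive Wistar rats; single intra-arterial bolus via the superficial epigastric artery. Read-out is the depressor change in systemic blood pressure in mmHg. Data are means ± SE, n = 8, analysed by ANOVA.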

Row | Compound | Kb [3] | HR [4] | HR [5] | BP [6] | BP [7] | HR [8] | BP [9] | HR [10] | Kb [11] | BP [12] | HR [13] | BP [14] | other results
1 | CCCCCCCCC(=O)NCc1ccc(OCCO)c(OC)c1 | – | – | – | – | – | – | – | – | – | – | – | – | Dose [1]: 0.3 mg/kg; BP [2]: -44.2 mmHg
2 | CCCCCCCCC(=O)NCc1ccc(OCC(O)CNCCCCC)c(OC)c1 (configuration not stated) | 28.2 nM | -5.78 beats min-1 | -6.56 beats min-1 | -4.67 mmHg | 3.67 mmHg | -23.33 beats min-1 | 2.44 mmHg | -25.11 beats min-1 | 64.6 nM | -0.88 mmHg | -10.22 beats min-1 | -1.67 mmHg | –
3 | CCCCCCCCC(=O)NCc1ccc(OCC(O)CNC(C)CC)c(OC)c1 (configuration not stated) | 22.4 nM | -25.11 beats min-1 | -9.56 beats min-1 | 4.11 mmHg | -0.88 mmHg | -35.44 beats min-1 | 1.22 mmHg | -38.56 beats min-1 | 120 nM | 3.33 mmHg | -32.33 beats min-1 | 4.89 mmHg | –
4 | CCCCCCCCC(=O)NCc1ccc(OCC(O)CNCCCCCC)c(OC)c1 (configuration not stated) | 66.1 nM | -12.67 beats min-1 | -8 beats min-1 | -2.22 mmHg | -2.11 mmHg | -24.11 beats min-1 | 1.89 mmHg | -35.56 beats min-1 | 933 nM | -4.44 mmHg | -14.89 beats min-1 | -2.89 mmHg | –
5 | CCCCCCCCC(=O)NCc1ccc(OCCN(CC)CC)c(OC)c1 | – | – | – | – | – | – | – | – | – | – | – | – | Dose [1]: 0.5 mg/kg; BP [2]: -15 mmHg
6 | CCCCCCCCC(=O)NCc1ccc(OCC(O)CNC)c(OC)c1 (configuration not stated) | 74.1 nM | 14.56 beats min-1 | 4.78 beats min-1 | -1.11 mmHg | 1.89 mmHg | -17.33 beats min-1 | 0.78 mmHg | -34.56 beats min-1 | 295 nM | -0.56 mmHg | -12.22 beats min-1 | -0.22 mmHg | –
7 | CCCCCCCCC(=O)NCc1ccc(OCC(O)CNCCCC)c(OC)c1 (configuration not stated) | 53.7 nM | -15.33 beats min-1 | -3.67 beats min-1 | -0.22 mmHg | 0.11 mmHg | -33.78 beats min-1 | 3.33 mmHg | -40 beats min-1 | 58.9 nM | -1.22 mmHg | -26.22 beats min-1 | -1.22 mmHg | –
8 | CCCCCCCCC(=O)NCc1ccc(OCC(O)CNC(C)C)c(OC)c1 (configuration not stated) | 8.51 nM | -32.67 beats min-1 | -20 beats min-1 | -0.44 mmHg | -6.67 mmHg | -40.78 beats min-1 | -1.33 mmHg | -50.22 beats min-1 | 17 nM | -2.89 mmHg | -35.44 beats min-1 | -1.22 mmHg | –
9 | CCCCCCCCC(=O)NCc1ccc(OCCN(C)C)c(OC)c1 | – | – | – | – | – | – | – | – | – | – | – | – | Dose [1]: 0.5 mg/kg; BP [2]: -21.6 mmHg
10 | CCCCCCCCC(=O)NCc1ccc(OCC(O)CNC(C)(C)C)c(OC)c1 (configuration not stated) | 15.8 nM | -24.88 beats min-1 | -18.5 beats min-1 | 3.13 mmHg | 1.25 mmHg | -37.75 beats min-1 | 4.63 mmHg | -45 beats min-1 | 39.8 nM | 2.38 mmHg | -29.5 beats min-1 | 3.38 mmHg | –
11 | CCCCCCCCC(=O)NCc1ccc(OCC(O)CNC2CC2)c(OC)c1 (configuration not stated) | – | -11.89 beats min-1 | -2.67 beats min-1 | -0.11 mmHg | 3.67 mmHg | -38.89 beats min-1 | 2.22 mmHg | -47.67 beats min-1 | – | 3.89 mmHg | -23.67 beats min-1 | 3.11 mmHg | –
12 | CCCCCCCCC(=O)NCc1ccc(OCC(O)CNCC)c(OC)c1 (configuration not stated) | 53.7 nM | -21.11 beats min-1 | 2.56 beats min-1 | 7.44 mmHg | -2.44 mmHg | -32.22 beats min-1 | 1.88 mmHg | -38.33 beats min-1 | 117 nM | 1.11 mmHg | -28 beats min-1 | 2.56 mmHg | –
13 | CCCCCCCCC(=O)NCc1ccc(OCC(O)CNC2CCCCC2)c(OC)c1 (configuration not stated) | – | -1.78 beats min-1 | 2.78 beats min-1 | -4.11 mmHg | 1.33 mmHg | -28.44 beats min-1 | 0.67 mmHg | -32.33 beats min-1 | – | -3.67 mmHg | -11.67 beats min-1 | -4.22 mmHg | –
14 | CCCCCCCCC(=O)NCc1ccc(OCC(O)CNCC(C)C)c(OC)c1 (configuration not stated) | 26.9 nM | 4.13 beats min-1 | 3.13 beats min-1 | -2.75 mmHg | 2 mmHg | -35.25 beats min-1 | 0.25 mmHg | -39.88 beats min-1 | 117 nM | 1.63 mmHg | -27.13 beats min-1 | 1.63 mmHg | –
15 | CCCCCCCCC(=O)NCc1ccc(OCC(O)CNCCC)c(OC)c1 (stereo in doubt; 6) | 25.1 nM | – | – | – | – | – | – | – | 93.3 nM | – | – | – | HR ([4]; 1 mg/kg): -5 beats min-1; HR ([5]; 1 mg/kg): -7.56 beats min-1; BP ([6]; 1 mg/kg): -1.56 mmHg; BP ([7]; 1 mg/kg): -1.11 mmHg; HR ([8]; 1 mg/kg): -28.22 beats min-1; BP ([9]; 1 mg/kg): 4.78 mmHg; HR ([10]; 1 mg/kg): -36.78 beats min-1; BP ([12]; 1 mg/kg): -1.89 mmHg; HR ([13]; 1 mg/kg): -19.89 beats min-1; BP ([14]; 1 mg/kg): -2.67 mmHg
16 | CCCCCCCCC(=O)NCc1ccc(OCC(O)CNCCC)c(OC)c1 (stereo in doubt; 8) | – | – | – | – | – | – | – | – | – | – | – | – | pA2 [3]: 7.75; HR ([4]; 1 mg/kg): -14.11 beats min-1; HR ([5]; 1 mg/kg): -6.89 beats min-1; BP ([6]; 1 mg/kg): -1.78 mmHg; BP ([7]; 1 mg/kg): -2.44 mmHg; HR ([8]; 1 mg/kg): -35.33 beats min-1; BP ([9]; 1 mg/kg): -0.56 mmHg; HR ([10]; 1 mg/kg): -42.56 beats min-1; pA2 [11]: 6.79; BP ([12]; 1 mg/kg): -3.11 mmHg; HR ([13]; 1 mg/kg): -32 beats min-1; BP ([14]; 1 mg/kg): -2.56 mmHg
17 | COc1cc(CNC(=O)CCCC/C=C/C(C)C)ccc1O [CAPSAICIN] | – | – | – | – | – | – | – | – | – | – | – | – | Dose [1]: 0.001 mg/kg; BP [15]: -49.5 mmHg
18 | CCCCCCCCC(=O)NCc1ccc(O)c(OC)c1 [NONIVAMIDE] | – | – | – | – | – | – | – | – | – | – | – | – | Dose [1]: 0.005 mg/kg; BP [15]: -28.3 mmHg
19 | CC(C)NCC(O)COc1cccc2ccccc12 (configuration not stated) [PROPRANOLOL] | – | -62.57 beats min-1 | -52.14 beats min-1 | -2.83 mmHg | -4.67 mmHg | -63.85 beats min-1 | 2.17 mmHg | -57.28 beats min-1 | – | -6.5 mmHg | -65.28 beats min-1 | -6.33 mmHg | –
